Reference: ChEMBL document CHEMBL3813647, “Discovery of an Orally Active and Liver-Targeted Prodrug of 5-Fluoro-2'-Deoxyuridine for the Treatment of Hepatocellular Carcinoma” (J Med Chem, 2016)

Tests used:
Mus musculus [1] = test: Toxicity in KM mouse implanted with mouse H22 cells assessed as body weight level at 130 mg/kg administered daily through oral gavage after 8 days (reference value: 21.7 to 22.3 g); format: organism-based; details: in vivo, 192 h
[2] = Half life in rat plasma by HPLC analysis; format: ADME, cell-free
Procedure, shortened: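 Rat plasma, 37 °C. Compound added from a 2.5 mM stock, sampled at 0–24 h, quenched with MeOH. Analyzed by HPLC-UV at 267 nm (C8 column, MeOH:H2O 68:32). Triplicate samples.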

Liver [3] = test: AUC (infinity) in Sprague-Dawley rat liver assessed as 5-FU formation at 52.17 mg/kg administered through oral gavage measured up to 24 hrs by HPLC-MS/MS analysis; format: ADME, organism-based; parameters: dose 52.17 mg/kg, route oral, time infinity; details: in vivo
Procedure, shortened: (§1)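 Male Sprague-Dawley rats (220 ± 20 g), single gavage of 0.096 mmol/kg. FDUR was dosed in H2O; the prodrugs were dosed in 20% hydroxypropyl-β-cyclodextrin. n = 3 per time point, sampled at 0.25–24 h. Plasma (EDTA-K2, cardiac puncture) and freeze-clamped liver were homogenized in 20 mM EDTA-K2/70% MeOH. Analytes measured by HPLC-MS/MS in ESI negative mode.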

Mus musculus [4] = test: Toxicity in KM mouse assessed as damage to liver at 2 to 3 g/kg, administered through oral gavage after 15 days; details: in vivo, 360 h
Liver [5] = test: Drug metabolism in Sprague-Dawley rat liver S9 fraction assessed as FdUMP formation at 20 ug/mL after 20 mins by HPLC-MS/MS analysis in absence of NADPH; format: ADME; details: s9, 20 min
Procedure, shortened: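 Rat liver S9 (10 mg/mL) incubated with compound at 20 μg/mL. Parent, intermediate A and FdUMP followed over time by HPLC-MS/MS. Negative control run without NADPH.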

Mus musculus [6] = test: Toxicity in KM mouse implanted with mouse H22 cells assessed as body weight level at 65 mg/kg administered daily through oral gavage after 8 days (reference value: 21.7 to 22.3 g); format: organism-based; details: in vivo, 192 h
Plasma [7] = test: AUC (infinity) in Sprague-Dawley rat plasma assessed as (S)-2-((R)-(((2R,3S,5R)-5-(5-fluoro-2,4-dioxo-3,4-dihydropyrimidin-1(2H)-yl)-3-hydroxytetrahydrofuran-2-yl)methoxy)(2-methylbenzyloxy)phosphorylamino)propanoate formation at 52.17 mg/kg administered through oral gavage measured up to 24 hrs by HPLC-MS/MS analysis; format: ADME, organism-based; parameters: dose 52.17 mg/kg, time infinity, route oral; details: in vivo; procedure, shortened: as §1
[8] = Ratio of FdUMP AUC (infinity) in Sprague-Dawley rat liver to FDUR AUC (infinity) in Sprague-Dawley rat plasma at 52.17 mg/kg administered through oral gavage; format: ADME, organism-based; details: in vivo
Procedure, shortened: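 Male Sprague-Dawley rats (220 20 g), single gavage of 0.096 mmol/kg prodrug in 20% hydroxypropyl-β-cyclodextrin. Blood by cardiac puncture under isoflurane and liver at 0.25–24 h, n = 3 per time point. Liver freeze-clamped and homogenized in 20 mM EDTA-K2/70% MeOH. FdUMP (liver) and FDUR (plasma) by HPLC-MS/MS, negative ESI. Index = AUC(inf) liver FdUMP / AUC(inf) plasma FDUR.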

Plasma [9] = test: Drug metabolism in Sprague-Dawley rat plasma assessed as o-methylhippuric acid formation; format: ADME, cell-free
Plasma [10] = test: AUC (infinity) in Sprague-Dawley rat plasma assessed as FDUR formation at 52.17 mg/kg administered through oral gavage measured up to 24 hrs by HPLC-MS/MS analysis; format: ADME, organism-based; parameters: dose 52.17 mg/kg, time infinity, route oral; details: in vivo; procedure, shortened: as §1
[11] = Half life in dog plasma by HPLC-MS/MS analysis; format: ADME, cell-free, Canis lupus familiaris
Procedure, shortened: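 Compound at 1 μg/mL final in dog or human plasma, 37 °C. Sampled at 0–24 h and quenched with ice-cold MeOH containing internal standard. Parent measured by LC-MS/MS in ESI negative mode; t1/2 calculated from percent remaining versus 0 h.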

[12] = Ratio of metabolite A AUC (infinity) in Sprague-Dawley rat liver to (S)-2-((R)-(((2R,3S,5R)-5-(5-fluoro-2,4-dioxo-3,4-dihydropyrimidin-1(2H)-yl)-3-hydroxytetrahydrofuran-2-yl)methoxy)(2-methylbenzyloxy)phosphorylamino)propanoate AUC (infinity) in Sprague-Dawley rat plasma at 52.17 mg/kg administered through oral gavage; format: ADME, organism-based; details: in vivo
Mus musculus [13] = test: Toxicity in KM mouse assessed as damage to lung at 2 to 3 g/kg, administered through oral gavage after 15 days; details: in vivo, 360 h

## Cc1ccccc1CO[P@](=O)(N[C@@H](C)C(=O)OC(C)C)OC[C@H]1O[C@@H](n2cc(F)c(=O)[nH]c2=O)C[C@@H]1O
Mus musculus [1]
  Activity: 23.8 g
[2]
  half-life: < 4.98 min
Liver [3]
  AUC: 257 ng·h/g
Mus musculus [4]
  Activity: Non-toxic
Liver [5]
  Drug metabolism: metabolite_notdetected
Mus musculus [6]
  Activity: 25.9 g
Plasma [7]
  AUC: 316 ng·h/mL
[8]
  Ratio AUC: 20.9
Plasma [9]
  Drug metabolism: metabolite_detected
Plasma [10]
  AUC: 26 ng·h/mL
[11]
  half-life: > 24 h
[12]
  Ratio AUC: 17.4
Mus musculus [13]
  Activity: Non-toxic
